Compound activity (PubChem BioAssay)
In the library only some 3.8% were active in any assay of this set; here they are far more common.
KCNK3 block = human KCNK3 channel inhibitors, primary screen, CHO cells, FluxOR thallium flux, B-score | Potassium channel subfamily K member 3 (Homo sapiens), O14649 | AID 602410, 2012 | B-score at 10 µM | FluxOR fluorescence; active compounds read low | 340,000 compounds, 0.84% hits;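 active = B-score under library mean minus 4 SD, starting fluorescence ratio at most library mean plus 5 SD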;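 also: more negative B-score means stronger inhibition of thallium flux through KCNK3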
Target sequence (O14649 whole entry, looked up): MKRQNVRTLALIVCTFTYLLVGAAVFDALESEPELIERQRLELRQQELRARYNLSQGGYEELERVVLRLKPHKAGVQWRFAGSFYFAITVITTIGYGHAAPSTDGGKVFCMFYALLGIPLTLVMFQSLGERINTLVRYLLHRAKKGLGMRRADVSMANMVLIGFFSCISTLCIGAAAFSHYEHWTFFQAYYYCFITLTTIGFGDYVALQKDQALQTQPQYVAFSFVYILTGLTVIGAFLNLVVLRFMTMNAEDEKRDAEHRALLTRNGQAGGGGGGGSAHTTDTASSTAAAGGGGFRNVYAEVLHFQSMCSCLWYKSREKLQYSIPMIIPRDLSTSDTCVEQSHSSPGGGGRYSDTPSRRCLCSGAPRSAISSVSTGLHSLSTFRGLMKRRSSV
KCNQ1 pot = potentiators or activators of KCNQ1 channel, primary screen, cell-based, thallium flux, high-throughput; Potassium voltage-gated channel subfamily KQT member 1 (Homo sapiens), P51787; CHO-K1 KCNQ1, thallium flux FluxOR fluorescence; active compounds read high; B-score at 10 µM; 310,000 compounds, 0.35% hits; AID 2648, 2010;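 active = fluorescence ratio B-score, a plate-corrected score, at least three library SD, with initial intensity B-score within 5 SD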
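assay system = KCNQ1-transfected CHO-K1 cells | medium = assay buffer with matched DMSO | probe or stimulus = depolarizing K+/Tl+ stimulus, K2SO4 and Tl2SO4 each 12.5 mM in 5x stock | dosing = single dose | incubation = dye 90 min, compound 20 min, room temperature | detection = kinetic FluxOR fluorescence, 10 s baseline plus 110 s post-stimulus | evaluation = ratio B score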
hERG rescue = hERG rescue from dofetilide block, primary screen, cell-based, CHO-hERG, FluxOR thallium flux, dofetilide IC70. Voltage-gated inwardly rectifying potassium channel KCNH2 (Homo sapiens), Q12809. dofetilide IC70 present. activation (rescue from dofetilide block), less the hit threshold, % at 10 µM. 310,000 compounds, 0.51% hits. AID 1511, 2009;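 active = activation above the mean of controls blocked by dofetilide plus 5 SD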;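 also: thallium influx through hERG after potassium depolarization seen as dye fluorescence rise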
Kir21 inh = inhibitors of mouse Kir2.1 inward-rectifier potassium channel. 310,000 compounds, 0.85% hits. HEK293-Kir2.1, FluxOR thallium flux fluorescence; active compounds read low. B-score at 10 µM. Inward rectifier potassium channel 2 (Mus musculus), P35561;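 active = fluorescence ratio B-score at or below minus 3 SD of library scores, with starting-brightness B-score within 2 SD, cut at about -4.2 in these data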;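 also: channel flux triggered by added potassium and thallium sulfate stimulus; B-score of peak minus minimum fluorescence over baseline after thallium stimulus; more negative B-score means stronger Kir2.1 block with less thallium influx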
KCNQ1 block = inhibitors of human KCNQ1 channel, primary screen, cell-based, thallium flux, high-throughput; Potassium voltage-gated channel subfamily KQT member 1 (Homo sapiens), P51787; CHO-K1 KCNQ1, FluxOR thallium flux fluorescence; active compounds read high; B-score at 10 µM; 310,000 compounds, 1.3% hits; AID 2642, 2010;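 active = compounds whose thallium flux B-score, printed positive for inhibition, exceeds three library SD while starting fluorescence stays within three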;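 also: channel opened by potassium depolarization with thallium stimulus after 20 min compound exposure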
KCNK9 inh = KCNK9 potassium channel inhibitors, primary screen, HEK293 cells, thallium flux | Potassium channel subfamily K member 9 (Homo sapiens), Q9NPC2 | FluxOR thallium flux fluorescence; active compounds read low | B-score at 10 µM | 310,000 compounds, 1.2% hits;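 active = ratio B-score over 3 SD below the library mean, with starting fluorescence within 5 SD of its mean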;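 also: negative B-score means less thallium flux so channel inhibition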
Target sequence (Q9NPC2 whole entry, looked up): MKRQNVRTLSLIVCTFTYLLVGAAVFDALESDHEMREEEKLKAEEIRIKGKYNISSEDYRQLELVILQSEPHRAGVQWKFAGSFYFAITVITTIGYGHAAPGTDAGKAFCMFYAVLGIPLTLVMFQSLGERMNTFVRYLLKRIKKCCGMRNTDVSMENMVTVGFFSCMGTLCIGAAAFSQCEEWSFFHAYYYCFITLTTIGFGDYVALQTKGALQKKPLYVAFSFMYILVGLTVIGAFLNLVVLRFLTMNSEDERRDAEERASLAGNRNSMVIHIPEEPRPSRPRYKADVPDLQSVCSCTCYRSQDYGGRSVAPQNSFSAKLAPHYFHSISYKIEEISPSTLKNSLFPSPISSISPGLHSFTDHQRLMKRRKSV
KCNQ1 inh valid = KCNQ1 potassium channel inhibitors, confirmation, cell-based, Tl flux, duplicate; shares compounds with KCNQ1 block; KCNQ1 cell line, FluxOR thallium flux fluorescence; inhibition, % at 10 µM; 1,600 compounds, 93% hits; AID 588353, 2011;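 active = primary screen active, with duplicate mean exceeding buffer control mean plus 3 SD of buffer wells, cut at about 28% in these data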;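 also: 0% = buffer control ratio and 100% = XE991 inhibitor control ratio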
CHO KCNQ1 ctr = thallium flux effects in parental CHO cells, counter-screen for KCNQ1 inhibitor project, cell-based, Tl flux; parental CHO-K1, FluxOR thallium flux fluorescence ratio; active compounds read low; zero means no signal rise above baseline; 1,600 compounds, 21% hits; shares compounds with KCNQ1 block; AID 588366, 2011; fluorescence ratio (Tl flux) at 10 µM;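 active = mean of duplicate thallium-flux fluorescence ratios in parental host cells more than 5 SD below the buffer control mean, cut at about 0.38 in these data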;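 also: ratio is peak minus minimum fluorescence divided by baseline fluorescence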
KCNQ1 APC inh = KCNQ1 channel inhibitors, confirmation, orthogonal assay, cell-based, automated electrophysiology | shares compounds with KCNQ1 block | KCNQ1-CHO cells, automated patch clamp current | calls only at 10 µM | 490 compounds, 20% hits | AID 624120, 2012;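 active = KCNQ1 current drop exceeding 3 SD of negative control wells, seen in both duplicate runs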;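 also: steady state current during a 2 s step from -80 to +40 mV; negative values mean current inhibition and positive values mean potentiation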
KCNQ2 spec = KCNQ2 channel inhibition, selectivity assay for KCNQ1 inhibitor project, cell-based. 1,600 compounds, 71% hits. KCNQ2 cells, FluxOR thallium flux fluorescence. AID 651746, 2012. inhibition, % at 10 µM. shares compounds with KCNQ1 block;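 active = mean percent inhibition of the KCNQ2 thallium signal more than 5 SD above the buffer-only control wells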;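 also: KCNQ2 expressed in CHO cells; 0% = buffer control wells and 100% = XE-991 inhibitor control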
KCNQ1-KCNE1 inh = KCNQ1/KCNE1 channel inhibition, selectivity assay for KCNQ1 inhibitor project, CHO-K1 cells, thallium flux, FluxOR | FluxOR thallium flux fluorescence | inhibition, % at 10 µM | shares compounds with KCNQ1 block | 1,600 compounds, 77% hits;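 active = mean percent inhibition of duplicate wells above the buffer-only control mean plus 3 SD of those controls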;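 also: 0% = buffer only wells and 100% = XE-991 inhibitor control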
KCNK9 inh conf = KCNK9 potassium channel inhibitors, confirmation, HEK293 cells, thallium flux, duplicate. AID 492992, 2010. inhibition, % at 10 µM. 4,900 compounds, 43% hits. shares compounds with KCNK9 inh. FluxOR thallium flux fluorescence;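 active = thallium signal inhibited by more than 5 SD of the compound-free buffer control wells, on both duplicate plates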;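 also: 0% = assay buffer control wells without compound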
Kir2-1 spec = mouse Kir2.1 channel inhibition, confirmation, selectivity assay for KCNK9 modulator project, cell-based, HEK293, thallium flux | Kir2.1 cells, FluxOR thallium flux fluorescence | AID 492993, 2010 | shares compounds with KCNK9 inh | 4,900 compounds, 4% hits | inhibition, % at 10 µM;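 active = thallium signal drop more than 5 SD beyond the mean of the no-compound control wells, seen in both duplicate plates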;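 also: signal is fluorescence rise after thallium addition divided by baseline fluorescence; plate controls were assay buffer only for no effect and full block by chlorpromazine control for full effect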
KCNK9 uninduced = thallium flux in non-induced HEK293 cells, confirmation, counter-screen for KCNK9 inhibitor project, cell-based, second counter screen, non-induced KCNK9-HEK293; shares compounds with KCNK9 inh; FluxOR thallium flux; inhibition, % at 10 µM; 4,900 compounds, 40% hits; AID 492997, 2010;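 active = thallium signal drop beyond 5 SD of the untreated control mean, on both duplicate plates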;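 also: plate controls were buffer only IC0 wells for no effect and SID17386958 at its maximal inhibitory level for full effect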
KCNK3 inh conf = retest of human KCNK3 channel inhibitors, confirmation, CHO cells, FluxOR thallium flux, triplicate. ratio percent of control, % at 10 µM. 2,400 compounds, 99% hits. FluxOR fluorescence; 0% buffer, 100% carvedilol maximal block. shares compounds with KCNK3 block;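 active = ratio percent of control, averaged over triplicates, above buffer control mean plus 5 SD, cut at about 64% in these data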;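 also: ratio is the fluorescence rise from min to max over baseline after thallium stimulus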
KCNK3 uninduced = thallium flux inhibition in non-induced cells, primary screen, counter-screen for KCNK3 inhibitor project, cell-based, non-induced KCNK3 line, FluxOR thallium, triplicate; 2,400 compounds, 40% hits; thallium flux ratio (lower = more inhibition) at 10 µM; non-induced KCNK3 parental cells; active compounds read low; shares compounds with KCNK3 block;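 active = thallium flux ratio, averaged over three wells, more than 5 SD below the buffer control mean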;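 also: host cells are CHO cells without KCNK3 induction; ratio is peak minus trough fluorescence over baseline then normalized to buffer controls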
The depositor's hits bear a star; i = inactive; / = not tested or not shown.

SMILES	KCNK3 block	KCNQ1 pot	hERG rescue	Kir21 inh	KCNQ1 block	KCNK9 inh	KCNK9 inh conf	Kir2-1 spec	KCNK9 uninduced	others
Cn1c(=O)c2c(nc(N3CCc4ccccc4C3)n2Cc2ccccc2F)n(C)c1=O	i	i	-8.8	0.19	i	i	/	/	/
NS(=O)(=O)c1ccc(NC(=S)Nc2ccn(Cc3cccc4ccccc34)n2)cc1	i	i	-3.7	-1.12	i	i	i	i	i
Cn1ncc(Cl)c1C(=O)N1CCN(c2ccc(Cl)c(Cl)c2)CC1	i	i	-19.7	0.38	12*	-10.3*	41.5%*	i	26.5%*	KCNQ1 inh valid=120.0*;CHO KCNQ1 ctr=0.433;KCNQ1 APC inh=i;KCNQ2 spec=98.0%*;KCNQ1-KCNE1 inh=87.0%*
COc1ccc(CCNc2nc(N3CCOCC3)nc(N3CCOCC3)n2)cc1OC	i	i	-4.0	-0.45	i	i	/	/	/
Cc1ccccc1CN1CCN(S(=O)(=O)c2ccc(Cl)s2)CC1	i	i	-14.4	0.03	6*	i	i	i	29.0%*	KCNQ1 inh valid=90.0*;CHO KCNQ1 ctr=0.37*;KCNQ2 spec=122.3%*;KCNQ1-KCNE1 inh=118.5%*
CCN(CC(=O)Nc1cc(S(=O)(=O)N2CCCCC2)ccc1Cl)Cc1ccccc1	i	i	-14.5	-1.46	11*	i	i	i	i	KCNQ1 inh valid=86.5*;CHO KCNQ1 ctr=0.403;KCNQ2 spec=104.0%*;KCNQ1-KCNE1 inh=136.5%*
CCCCCc1ccc(CC(=O)N2CCOCC2)cc1	i	i	-1.1	1.14	i	i	/	/	/
Nc1nc(-c2ccccn2)nc(N)c1Cc1ccccc1F	i	i	-10.2	-0.43	i	i	/	/	/
CC1CCN(C(=O)N2c3ccccc3Sc3ccccc32)CC1	-11.1*	i	-18.3	-0.01	11*	-9.35*	58.5%*	i	45.5%*	KCNK3 inh conf=113.3*;KCNK3 uninduced=0.134*
Cc1ccc(/C=C/C(=O)N2CCc3ccccc3C2)cc1	i	i	-8.2	0.97	i	i	/	/	/
CC(C)(C)N(Cc1ccccc1)C(=O)c1ccc(Cl)cc1[N+](=O)[O-]	i	i	-20.0	-0.01	i	i	i	i	i
O=C(Nc1ccc(OC(F)F)cc1)c1cc(S(=O)(=O)N2CCOCC2)ccc1F	i	i	-6.7	-0.45	i	i	/	/	/
CCCCOC(=O)C(NC(=O)c1ccccc1)=C(C)C	i	i	-14.8	-0.01	i	i	/	/	/
CCOC(=O)c1sc(N(Cc2ccccc2)C(=O)CSc2ncn[nH]2)nc1C	i	i	-5.8	-0.09	i	i	/	/	/
Cc1ccc(C(C)C)c(OCCNS(C)(=O)=O)c1	i	i	-4.1	-0.3	i	i	/	/	/
CC(C)NC(=O)Nc1ccc2c(c1)C(=O)N([C@H](C)CO)C[C@H](C)[C@@H](CN(C)S(C)(=O)=O)O2	i	/	/	/	/	/	/	/	/
COc1ccc(S(=O)(=O)N2CCCCCC2)cc1C(=O)N(C)Cc1ccc(C)cc1	i	i	-14.1	-1.91	i	i	i	i	i
CC(=O)n1cc([C@H]2C=C(C(=O)NCc3ccccc3)O[C@@H](OCc3ccc(CO)cc3)C2)c2ccccc21	i	i	-10.0	0.02	i	i	i	i	i
Cc1cc(C)cc(NC(=O)CN2CCc3cc4c(cc3C2C)OCCCO4)c1 (centres undefined)	i	i	-8.3	0.02	i	i	i	i	i
COc1ccc(C(=O)N/N=C/c2c[nH]c3ccccc23)cc1	i	i	-7.8	0.11	i	i	/	/	/
Cc1ccc(-n2cccn2)c(CN2CCCC(C(=O)c3ccc4c(c3)OCO4)C2)c1 (centres undefined)	i	i	-17.4	-0.05	8*	i	i	i	i	KCNQ1 inh valid=65.5*;CHO KCNQ1 ctr=0.389;KCNQ2 spec=111.7%*;KCNQ1-KCNE1 inh=80.5%*
